Results published in ChEMBL document CHEMBL1134692, “QSAR study on the contribution of log P and E(s) to the in vitro antiprotozoal activity of glutathione derivatives” (J Med Chem, 2001).

Legend:
Leishmania donovani [1] = assay: Inhibitory activity against Leishmania donovani; type: functional; conditions: read-out: ED50 (the source's name)
Procedure, shortened: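 Starch-elicited peritoneal macrophages from female CD1 mice were plated at 4 × 10^4/well in RPMI-1640 with 10% HIFCS. After 24 h they were infected at 10:1 with L. donovani amastigotes (MHOM/ET/67/L82, hamster-passaged). Drug was given as a 3-fold dilution series in quadruplicate for 5 days. Activity was scored as the percentage of macrophages cleared of amastigotes. Sodium stibogluconate control.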

[2] = Evaluated for its inhibitory activity against KB cells; type: functional; conditions: Homo sapiens, read-out: ED50 (the source's name)
Procedure, shortened: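 KB cells (human oral pharyngeal carcinoma) grown in RPMI with 10% calf foetal serum at 37 °C, 5% CO2 in humidified air. Exposed to compound for 3 days under the same conditions, then viability read by Alamar Blue assay; ED50 reported.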

[3] = Partition coefficient (logP); type: physicochemical; conditions: octanol/water
Leishmania donovani [4] = assay: (§1) Percent decrease in viable parasitesrelative to the control at 30 uM; type: functional
Procedure, shortened: (§2)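 Single concentration of 30 μM in the intracellular amastigote macrophage assays. Inhibition is expressed as the percent decrease in viable parasites relative to untreated control.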

[5] = Relative toxicity was evaluated as ED50 for KB cell line to that of ED50 for T.B. brucei; type: organism-based; conditions: trypanosoma brucei brucei, KB cells versus Trypanosoma brucei brucei; read-out: Relative toxicity
Procedure, shortened: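 Ratio of ED50 against KB cells to ED50 against T. b. brucei bloodstream forms, each from the 3-day Alamar Blue assays.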

[6] = system: Trypanosoma brucei brucei; assay: Inhibitory activity against Trypanosoma brucei; type: functional; conditions: read-out: ED50 (the source's name)
Procedure, shortened: (§3)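 T. b. brucei S427 bloodstream trypomastigotes kept in HMI-18 with 20% heat-inactivated FCS at 37 °C, 5% CO2. Parasites at 2 × 10^5/mL were mixed 1:1 with compound, run in triplicate as a 3-fold dilution series from 30 μM top. Incubated 3 days at 37 °C; Alamar Blue read-out on day 3 gave ED50. Pentamidine positive control.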

Trypanosoma cruzi [7] = assay: as §1; type: functional; procedure, shortened: as §2
Trypanosoma cruzi [8] = assay: Evaluated for its inhibitory activity against Trypanosoma cruzi; type: functional; conditions: read-out: ED50 (the source's name)
Procedure, shortened: (§4)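 Starch-elicited female CD1 mouse peritoneal macrophages (4 × 10^4/well, RPMI-1640, 10% HIFCS) were infected after 24 h at 5:1 with T. cruzi Y trypomastigotes derived from MDCK cultures. Drug was applied as a 3-fold dilution series in quadruplicate for 3 days. Activity was the percentage of macrophages cleared of amastigotes. Nifurtimox control.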

Trypanosoma cruzi [9] = assay: (§5) Percent decrease in viable parasitesrelative to the control; type: functional; procedure, shortened: as §2
Trypanosoma cruzi [10] = assay: Evaluated for its inhibitory activity against Trypanosoma cruzi; NA= not active at 30 umol; type: functional, organism-based; procedure, shortened: as §4
Leishmania donovani [11] = assay: as §5; type: functional; procedure, shortened: as §2
[12] = system: Trypanosoma brucei brucei; assay: Compound was evaluated for its inhibitory activity against Trypanosoma brucei; NA= not active at 30 umol; type: functional, organism-based; procedure, shortened: as §3

Row | SMILES | EC50 (Leishmania donovani [1]) [µM] | EC50 [2] [µM] | logP [3] | inhibition at 30 µM (Leishmania donovani [4]) [%] | selectivity ratio [5] | EC50 [6] [µM] | inhibition at 30 µM (Trypanosoma cruzi [7]) [%] | EC50 (Trypanosoma cruzi [8]) [µM] | Inhibition (Trypanosoma cruzi [9]) [%] | Activity against T. cruzi (Trypanosoma cruzi [10]) | Inhibition (Leishmania donovani [11]) [%] | NA [12]
1 | CCC(CC)OC(=O)CNC(=O)C(CSc1ccc([N+](=O)[O-])cc1[N+](=O)[O-])NC(=O)CCC(NC(=O)OCc1ccccc1)C(=O)OC(CC)CC (stereo unspecified) | > 30 | 213 | 5.89 | 17 | 57 | 3.74 |  |  |  |  |  | 
2 | CCCC(CC)OC(=O)CNC(=O)C(CSc1ccc([N+](=O)[O-])cc1[N+](=O)[O-])NC(=O)CCC(NC(=O)OCc1ccccc1)C(=O)OC(CC)CCC (stereo unspecified) |  |  | 6.87 |  |  |  |  |  |  |  |  | 
3 | O=C(CCC(NC(=O)OCc1ccccc1)C(=O)OC1CCCC1)NC(CSc1ccc([N+](=O)[O-])cc1[N+](=O)[O-])C(=O)NCC(=O)OC1CCCC1 (stereo unspecified) | 29.6 | 50.5 | 5.67 |  | 280 | 0.18 | 30 | > 30 |  |  |  | 
4 | CC(C)CCC(C)OC(=O)CNC(=O)C(CSc1ccc([N+](=O)[O-])cc1[N+](=O)[O-])NC(=O)CCC(NC(=O)OCc1ccccc1)C(=O)OC(C)CCC(C)C (stereo unspecified) | > 30 | > 300 | 7.71 | 70 | > 9 | 34.8 |  |  |  |  |  | 
5 | O=C(CCC(NC(=O)OCc1ccccc1)C(=O)OC1CCCCC1)NC(CSc1ccc([N+](=O)[O-])cc1[N+](=O)[O-])C(=O)NCC(=O)OC1CCCCC1 (stereo unspecified) |  | 51 | 6.65 |  | 243 | 0.21 |  |  |  |  |  | 
6 | O=C(CCC(NC(=O)OCc1ccccc1)C(=O)OCCCCl)NC(CSc1ccc([N+](=O)[O-])cc1[N+](=O)[O-])C(=O)NCC(=O)OCCCCl (stereo unspecified) | > 30 | 0.39 | 4.58 |  | 0.8 | 1.05 |  | > 30 | 35 |  |  | 
7 | CCCC(C)OC(=O)CNC(=O)C(CSc1ccc([N+](=O)[O-])cc1[N+](=O)[O-])NC(=O)CCC(NC(=O)OCc1ccccc1)C(=O)OC(C)CCC (stereo unspecified) | > 30 | 393 | 5.89 | 25 | 118 | 3.34 | 17 | > 30 |  |  |  | 
8 | CCCCCCOC(=O)CNC(=O)C(CSc1ccc([N+](=O)[O-])cc1[N+](=O)[O-])NC(=O)CCC(NC(=O)OCc1ccccc1)C(=O)OCCCCCC (stereo unspecified) | > 30 | 109 | 7.02 |  | 18.8 | 5.8 |  | > 30 | 36 |  |  | 
9 | CC(C)OC(=O)CNC(=O)C(CSc1ccc([N+](=O)[O-])cc1[N+](=O)[O-])NC(=O)CCC(NC(=O)OCc1ccccc1)C(=O)OC(C)C (stereo unspecified) | 7.8 | 269 | 3.93 |  | 13.5 | 20 |  |  |  | not active at 30 umol |  | 
10 | CCC(C)OC(=O)CNC(=O)C(CSc1ccc([N+](=O)[O-])cc1[N+](=O)[O-])NC(=O)CCC(NC(=O)OCc1ccccc1)C(=O)O (stereo unspecified) | 20 |  | 2.72 |  |  | 20 |  |  |  | not active at 30 umol |  | 
11 | CCOC(=O)CNC(=O)C(CSc1ccc([N+](=O)[O-])cc1[N+](=O)[O-])NC(=O)CCC(NC(=O)OCc1ccccc1)C(=O)O (stereo unspecified) | > 30 |  | 1.82 |  |  |  |  |  |  |  |  | 
12 | O=C(CCC(NC(=O)OCc1ccccc1)C(=O)OCCCl)NC(CSc1ccc([N+](=O)[O-])cc1[N+](=O)[O-])C(=O)NCC(=O)OCCCl (stereo unspecified) | 9.92 | 49.5 | 3.6 |  | 101 | 0.49 |  |  |  |  |  | 
13 | CCC(C)OC(=O)CNC(=O)C(CSc1ccc([N+](=O)[O-])cc1[N+](=O)[O-])NC(=O)CCC(NC(=O)OCc1ccccc1)C(=O)OC(C)CC (stereo unspecified) | > 30 | > 300 | 4.91 | 36 | 150 | 2 |  |  |  |  |  | 
14 | CCCCOC(=O)C(CCC(=O)NC(CSc1ccc([N+](=O)[O-])cc1[N+](=O)[O-])C(=O)NCC(=O)O)NC(=O)OCc1ccccc1 (stereo unspecified) | > 30 |  | 2.8 |  |  | 10.3 |  | > 30 |  |  | 12 | 
15 | CCCCCCCCOC(=O)CNC(=O)C(CSc1ccc([N+](=O)[O-])cc1[N+](=O)[O-])NC(=O)CCC(NC(=O)OCc1ccccc1)C(=O)OCCCCCCCC (stereo unspecified) | > 30 | 95.3 | 8.99 |  |  |  |  |  |  | not active at 30 umol | 11 | not active at 30 umol
16 | COCCOC(=O)CNC(=O)C(CSc1ccc([N+](=O)[O-])cc1[N+](=O)[O-])NC(=O)CCC(NC(=O)OCc1ccccc1)C(=O)OCCOC (stereo unspecified) | 20 | 0.7 | 1.56 |  | 0.07 | 10 |  |  |  |  |  | 
17 | CC(C)CC(C)OC(=O)CNC(=O)C(CSc1ccc([N+](=O)[O-])cc1[N+](=O)[O-])NC(=O)CCC(NC(=O)OCc1ccccc1)C(=O)OC(C)CC(C)C (stereo unspecified) | > 30 | 43.2 | 6.73 | 8 | 173 | 0.25 | 31 | > 30 |  |  |  | 
18 | O=C(CCC(NC(=O)OCc1ccccc1)C(=O)OCCF)NC(CSc1ccc([N+](=O)[O-])cc1[N+](=O)[O-])C(=O)NCC(=O)OCCF (stereo unspecified) | > 30 | 15.2 | 2.97 |  | 0.99 | 21.8 |  | > 30 | 8 |  | 26 | 
19 | CCCOC(=O)CNC(=O)C(CSc1ccc([N+](=O)[O-])cc1[N+](=O)[O-])NC(=O)CCC(NC(=O)OCc1ccccc1)C(=O)O (stereo unspecified) | > 30 |  | 2.31 |  |  |  |  |  |  | not active at 30 umol |  | not active at 30 umol
20 | O=C(CCC(NC(=O)OCc1ccccc1)C(=O)OCCCCCl)NC(CSc1ccc([N+](=O)[O-])cc1[N+](=O)[O-])C(=O)NCC(=O)OCCCCCl (stereo unspecified) | > 30 | 0.38 | 5.56 |  | 0.12 | 3.05 |  | 28 |  |  |  | 
21 | CC(C)C(C)OC(=O)CNC(=O)C(CSc1ccc([N+](=O)[O-])cc1[N+](=O)[O-])NC(=O)CCC(NC(=O)OCc1ccccc1)C(=O)OC(C)C(C)C (stereo unspecified) | 13.4 | 245 | 5.75 |  | 24 | 6 | 64 | < 30 |  |  |  | 
22 | CCCCC(C)OC(=O)CNC(=O)C(CSc1ccc([N+](=O)[O-])cc1[N+](=O)[O-])NC(=O)CCC(NC(=O)OCc1ccccc1)C(=O)OC(C)CCCC (stereo unspecified) | > 30 | 178 | 6.87 | 6 | 46 | 5.2 | 21 | > 30 |  |  |  | 
23 | COC(=O)CNC(=O)C(CSc1ccc([N+](=O)[O-])cc1[N+](=O)[O-])NC(=O)CCC(NC(=O)OCc1ccccc1)C(=O)O (stereo unspecified) | > 30 |  | 1.32 |  |  |  |  |  |  |  |  | 
24 | CC(C)OC(=O)CNC(=O)C(CSc1ccc([N+](=O)[O-])cc1[N+](=O)[O-])NC(=O)CCC(NC(=O)OCc1ccccc1)C(=O)O (stereo unspecified) |  |  | 2.23 |  |  |  |  |  |  | not active at 30 umol |  | not active at 30 umol
